Experimental data taken from ChEMBL document CHEMBL3616441, “Discovery of a Selective and CNS Penetrant Negative Allosteric Modulator of Metabotropic Glutamate Receptor Subtype 3 with Antidepressant and Anxiolytic Activity in Rodents” (J Med Chem, 2015).
pEC50, pIC50: −log10 of the molar value. The source made the active and inactive calls. The rule behind the calls is not given here.

Legend:
[1] = target: Metabotropic glutamate receptor 3 (Rattus norvegicus) (UniProt P31422); test: Negative allosteric modulation of rat mGlu3 receptor assessed as amplitude response at 30 uM relative to glutamate
Outline: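 Calcium mobilization in cell line stably expressing rat mGlu3 with promiscuous Gα15; fluorescence read-out; amplitude of glutamate response with 30 μM test compound expressed as percentage of maximal response (100 μM glutamate); average of n = 3.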

[2] = target: Metabotropic glutamate receptor 5 (Rattus norvegicus) (UniProt P31424); test: Negative allosteric modulation of rat mGlu5 receptor assessed as calcium mobilization by cell based fluorescence assay; assay type: functional
[3] = target: Metabotropic glutamate receptor 5 (Rattus norvegicus) (UniProt P31424); test: Modulation of rat mGlu5 receptor assessed as assessed as calcium mobilization at 30 uM by cell based fluorescence assay; assay type: functional
[4] = target: Metabotropic glutamate receptor 5 (Rattus norvegicus, UniProt P31424); test: Modulation of rat mGlu5 receptor assessed as calcium mobilization by cell based fluorescence assay; assay type: functional
Outline: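 Calcium mobilization assay with fluorescence read-out in cells expressing mGlu5; full concentration-response curves; % Glu Max is the amplitude of response with 30 μM test compound as a percentage of the maximal response to 100 μM glutamate; values averaged over n-3.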

[5] = target: Metabotropic glutamate receptor 3 (Rattus norvegicus, UniProt P31422); test: Negative allosteric modulation of rat mGlu3 receptor assessed as calcium mobilization by cell based fluorescence assay; assay type: functional
Outline: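 Cell line stably expressing rat mGlu3 with the promiscuous G-protein Gα15. Calcium mobilization with fluorescence read-out, inhibition of the glutamate response. Full concentration-response curves, top concentration 30 μM. % Glu Max is the response with 30 μM test compound as a percentage of the maximal response to 100 μM glutamate. Values averaged over n-3.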

[6] = target: Metabotropic glutamate receptor 5 (Rattus norvegicus) (UniProt P31424); test: Positive allosteric modulation of rat mGlu5 receptor assessed as calcium mobilization by cell based fluorescence assay; assay type: functional

Sequence of Metabotropic glutamate receptor 3 (P31422 whole entry): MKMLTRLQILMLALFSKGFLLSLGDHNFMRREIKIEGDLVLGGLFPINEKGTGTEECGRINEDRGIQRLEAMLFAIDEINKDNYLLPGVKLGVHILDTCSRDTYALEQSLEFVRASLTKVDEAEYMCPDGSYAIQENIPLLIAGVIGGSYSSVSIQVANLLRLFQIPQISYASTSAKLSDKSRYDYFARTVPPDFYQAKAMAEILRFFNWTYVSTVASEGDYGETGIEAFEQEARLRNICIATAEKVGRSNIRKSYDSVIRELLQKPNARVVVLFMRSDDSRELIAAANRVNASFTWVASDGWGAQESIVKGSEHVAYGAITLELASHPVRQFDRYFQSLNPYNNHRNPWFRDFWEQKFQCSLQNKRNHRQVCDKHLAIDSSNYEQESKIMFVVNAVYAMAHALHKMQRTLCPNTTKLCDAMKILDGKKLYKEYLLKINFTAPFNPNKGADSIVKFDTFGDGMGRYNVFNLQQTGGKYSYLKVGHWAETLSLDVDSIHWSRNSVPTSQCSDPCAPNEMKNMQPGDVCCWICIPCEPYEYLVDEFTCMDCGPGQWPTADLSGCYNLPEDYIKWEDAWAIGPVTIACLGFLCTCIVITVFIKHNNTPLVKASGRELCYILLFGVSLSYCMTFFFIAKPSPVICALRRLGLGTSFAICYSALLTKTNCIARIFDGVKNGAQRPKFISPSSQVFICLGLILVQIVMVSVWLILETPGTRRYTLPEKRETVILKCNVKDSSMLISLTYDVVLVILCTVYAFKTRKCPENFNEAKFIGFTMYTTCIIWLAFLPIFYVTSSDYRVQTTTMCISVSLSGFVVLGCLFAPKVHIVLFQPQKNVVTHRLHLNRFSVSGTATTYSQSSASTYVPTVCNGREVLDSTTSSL
Sequence of Metabotropic glutamate receptor 3 (Rattus norvegicus) (P31422 23-879 limits assumed): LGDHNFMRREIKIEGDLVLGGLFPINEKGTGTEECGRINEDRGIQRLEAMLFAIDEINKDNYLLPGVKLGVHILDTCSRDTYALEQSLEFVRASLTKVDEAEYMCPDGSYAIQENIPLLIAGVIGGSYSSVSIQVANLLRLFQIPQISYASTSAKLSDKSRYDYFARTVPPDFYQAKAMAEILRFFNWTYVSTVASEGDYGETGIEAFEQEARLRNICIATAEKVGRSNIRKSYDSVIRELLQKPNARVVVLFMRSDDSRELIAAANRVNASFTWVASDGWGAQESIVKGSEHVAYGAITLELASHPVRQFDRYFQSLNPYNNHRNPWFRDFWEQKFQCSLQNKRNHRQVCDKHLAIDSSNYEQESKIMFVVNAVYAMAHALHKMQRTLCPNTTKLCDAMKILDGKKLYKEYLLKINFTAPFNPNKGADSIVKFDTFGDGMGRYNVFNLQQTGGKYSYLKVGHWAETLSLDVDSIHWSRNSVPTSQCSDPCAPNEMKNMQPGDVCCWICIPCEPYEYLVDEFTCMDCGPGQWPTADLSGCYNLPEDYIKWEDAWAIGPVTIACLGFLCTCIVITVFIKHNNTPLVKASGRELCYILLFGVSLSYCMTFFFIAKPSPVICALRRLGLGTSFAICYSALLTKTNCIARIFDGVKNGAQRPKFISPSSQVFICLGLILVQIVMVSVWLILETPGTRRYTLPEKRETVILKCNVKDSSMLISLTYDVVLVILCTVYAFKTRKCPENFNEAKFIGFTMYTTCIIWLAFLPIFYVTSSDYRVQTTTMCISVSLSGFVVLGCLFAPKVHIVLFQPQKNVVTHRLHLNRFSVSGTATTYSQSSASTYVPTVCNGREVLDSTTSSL
Sequence of Metabotropic glutamate receptor 5 (P31424 whole entry): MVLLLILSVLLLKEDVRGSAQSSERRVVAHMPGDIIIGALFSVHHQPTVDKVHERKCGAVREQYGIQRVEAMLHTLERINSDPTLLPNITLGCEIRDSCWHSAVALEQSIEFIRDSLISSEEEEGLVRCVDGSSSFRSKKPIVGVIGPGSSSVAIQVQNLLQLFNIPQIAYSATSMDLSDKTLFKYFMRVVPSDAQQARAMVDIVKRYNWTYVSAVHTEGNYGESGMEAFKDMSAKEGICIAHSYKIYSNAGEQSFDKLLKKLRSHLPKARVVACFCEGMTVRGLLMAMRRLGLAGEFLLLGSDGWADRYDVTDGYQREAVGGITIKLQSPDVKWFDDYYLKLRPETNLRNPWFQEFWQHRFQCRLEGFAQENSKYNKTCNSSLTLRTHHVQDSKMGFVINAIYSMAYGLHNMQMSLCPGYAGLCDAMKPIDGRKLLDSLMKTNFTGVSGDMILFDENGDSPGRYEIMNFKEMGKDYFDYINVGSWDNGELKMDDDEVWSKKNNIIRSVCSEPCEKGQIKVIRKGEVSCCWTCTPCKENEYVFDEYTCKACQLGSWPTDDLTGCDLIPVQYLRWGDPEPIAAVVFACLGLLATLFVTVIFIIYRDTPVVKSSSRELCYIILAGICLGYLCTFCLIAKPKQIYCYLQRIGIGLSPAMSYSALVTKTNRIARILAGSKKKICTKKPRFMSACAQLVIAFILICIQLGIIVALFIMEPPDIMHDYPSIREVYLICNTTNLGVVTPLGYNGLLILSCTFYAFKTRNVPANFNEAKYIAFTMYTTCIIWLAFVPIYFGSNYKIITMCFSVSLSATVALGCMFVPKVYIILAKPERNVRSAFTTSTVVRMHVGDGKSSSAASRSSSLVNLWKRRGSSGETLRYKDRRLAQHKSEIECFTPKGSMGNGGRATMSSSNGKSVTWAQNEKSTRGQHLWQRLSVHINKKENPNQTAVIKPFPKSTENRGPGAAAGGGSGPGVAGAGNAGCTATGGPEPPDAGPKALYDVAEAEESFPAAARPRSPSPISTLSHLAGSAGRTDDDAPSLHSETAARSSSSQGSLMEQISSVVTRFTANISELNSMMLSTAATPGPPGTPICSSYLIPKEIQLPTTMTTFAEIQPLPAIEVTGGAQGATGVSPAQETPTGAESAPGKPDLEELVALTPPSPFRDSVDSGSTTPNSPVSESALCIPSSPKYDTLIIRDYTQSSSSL
Sequence of Metabotropic glutamate receptor 5 (Rattus norvegicus) (P31424 21-1203 limits assumed): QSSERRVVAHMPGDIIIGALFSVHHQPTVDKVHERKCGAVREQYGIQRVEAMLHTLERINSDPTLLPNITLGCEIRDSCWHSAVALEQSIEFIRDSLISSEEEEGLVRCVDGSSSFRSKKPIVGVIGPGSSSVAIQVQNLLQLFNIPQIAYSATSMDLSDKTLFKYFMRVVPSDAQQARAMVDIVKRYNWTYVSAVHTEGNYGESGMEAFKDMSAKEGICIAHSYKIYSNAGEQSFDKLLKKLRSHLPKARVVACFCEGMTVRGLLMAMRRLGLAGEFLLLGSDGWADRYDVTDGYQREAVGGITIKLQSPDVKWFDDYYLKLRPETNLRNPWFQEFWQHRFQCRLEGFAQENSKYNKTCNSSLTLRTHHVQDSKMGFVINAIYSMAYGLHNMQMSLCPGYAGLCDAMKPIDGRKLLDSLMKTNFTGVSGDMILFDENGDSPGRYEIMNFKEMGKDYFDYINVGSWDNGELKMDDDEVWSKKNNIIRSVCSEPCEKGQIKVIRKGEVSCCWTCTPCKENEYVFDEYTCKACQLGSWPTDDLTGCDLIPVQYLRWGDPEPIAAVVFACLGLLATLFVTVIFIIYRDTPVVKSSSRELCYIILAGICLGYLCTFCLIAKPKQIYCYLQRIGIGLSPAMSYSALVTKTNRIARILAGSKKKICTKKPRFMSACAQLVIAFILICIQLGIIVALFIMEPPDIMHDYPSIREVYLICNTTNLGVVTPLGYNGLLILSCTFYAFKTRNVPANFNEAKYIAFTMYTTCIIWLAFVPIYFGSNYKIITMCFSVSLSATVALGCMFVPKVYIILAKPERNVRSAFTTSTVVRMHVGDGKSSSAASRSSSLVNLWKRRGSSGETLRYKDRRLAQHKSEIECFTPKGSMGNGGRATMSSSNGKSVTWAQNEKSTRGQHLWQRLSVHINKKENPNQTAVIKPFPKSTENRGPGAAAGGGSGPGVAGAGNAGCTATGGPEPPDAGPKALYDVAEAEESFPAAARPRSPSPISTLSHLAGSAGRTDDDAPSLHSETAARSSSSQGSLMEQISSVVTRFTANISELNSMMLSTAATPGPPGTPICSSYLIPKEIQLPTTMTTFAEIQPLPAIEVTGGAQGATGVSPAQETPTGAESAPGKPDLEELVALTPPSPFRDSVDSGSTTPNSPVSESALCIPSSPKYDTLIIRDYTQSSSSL

Structure (SMILES)	Activity [1] [%]	Activity [2]	Activity [3] [%]	pEC50 [4]	pIC50 [5]	Activity [6]
C[C@@H]1CN(c2ccc(F)cc2)C(=O)c2cc(COc3cc(C(F)(F)F)ccn3)nn21	1.62	Active	12.9	< 5.00	5.78	
C[C@@H]1CN(c2c(F)cccc2F)C(=O)c2cc(COc3ccc(Cl)cn3)nn21	2.06		40.3	5.85	6.65	Active
C[C@@H]1CN(c2ccc(F)cc2)C(=O)c2cc(COc3ccccc3Cl)nn21	1.63		84.4	6.38	6.27	Active
C[C@@H]1CN(c2cccc(F)c2)C(=O)c2cc(COc3ccc(Cl)cn3)nn21	1.38		63.5	5.22	6.69	Active
Cc1cccc(N2C[C@@H](C)n3nc(COc4ccc(Cl)cn4)cc3C2=O)c1	1.71		69.9	5.44	6.41	Active
C[C@@H]1CN(c2ccc(F)cc2)C(=O)c2cc(COc3ccc(C#N)cc3)nn21	2.53		38.6	5.71	6.11	Active
C[C@@H]1CN(c2ccccc2C#N)C(=O)c2cc(COc3ccc(Cl)cn3)nn21	1.64		38.1	5.30	6.37	Active
COc1ccccc1OCc1cc2n(n1)[C@H](C)CN(c1ccc(F)cc1)C2=O	2.32		63.7	< 5.00	5.60	Active
Cc1ccccc1N1C[C@@H](C)n2nc(COc3ccc(Cl)cn3)cc2C1=O	1.95		80.7	5.64	6.24	Active
C[C@@H]1CN(c2ccc(F)nc2)C(=O)c2cc(COc3ccc(Cl)cn3)nn21	1.45		30.6	< 5.00	6.39	Active
C[C@@H]1CN(c2ccc(F)cc2)C(=O)c2cc(COc3ccc(OC(F)(F)F)cc3)nn21	2.66			< 4.52	5.39	
C[C@@H]1CN(c2ccccc2F)C(=O)c2cc(COc3ccc(Cl)cn3)nn21	1.74		57.3	5.49	6.65	Active
C[C@@H]1CN(c2ccc(F)cc2F)C(=O)c2cc(COc3ccc(Cl)cn3)nn21	1.34		70.8	5.59	6.55	Active
COc1cccnc1OCc1cc2n(n1)[C@H](C)CN(c1ccc(F)cc1)C2=O	-1.14			< 4.52	5.17	
C[C@@H]1CN(c2ccc(F)cc2)C(=O)c2cc(COc3ccccc3)nn21	2.21		87.7	7.34	6.57	Active
C[C@@H]1CN(c2ccc(Cl)cc2)C(=O)c2cc(COc3ccc(Cl)cn3)nn21	0.94		51.2	5.48	5.91	Active
COc1ccc(N2C[C@@H](C)n3nc(COc4ccc(F)cn4)cc3C2=O)cc1	1.23		32.3	5.86	6.49	Active
C[C@@H]1CN(c2ccc(F)cc2)C(=O)c2cc(COc3ncccc3C(F)(F)F)nn21	2.11			< 4.52	5.53	
C[C@@H]1CN(c2ccc(F)cc2)C(=O)c2cc(COc3ccc(C(F)(F)F)cc3)nn21	4.13			< 4.52	5.73	
C[C@@H]1CN(c2cccc(C#N)c2)C(=O)c2cc(COc3ccc(Cl)cn3)nn21	1.75		32.2	< 5.00	6.08	Active
C[C@@H]1CN(c2ccccc2Cl)C(=O)c2cc(COc3ccc(Cl)cn3)nn21	1.87		51	5.26	6.48	Active
COc1ccc(N2C[C@@H](C)n3nc(COc4ccc(Cl)cn4)cc3C2=O)cc1	2.07		59.4	5.36	6.36	Active
C[C@@H]1CN(c2ccncc2)C(=O)c2cc(COc3ccc(F)cn3)nn21	0.77			< 4.52	6.06	

Structure (SMILES)	Activity [1] [%]	Activity [2]	Activity [3] [%]	pEC50 [4]	pIC50 [5]	Activity [6]
C[C@@H]1CN(c2cc(F)ccc2C#N)C(=O)c2cc(COc3ccc(Cl)cn3)nn21	1.55			< 4.52	6.28	
C[C@@H]1CN(c2ncccc2F)C(=O)c2cc(COc3ccc(Cl)cn3)nn21	1.64		32.4	< 5.00	6.44	Active
C[C@@H]1CN(c2ccc(F)cc2)C(=O)c2cc(COc3ccc(F)cc3F)nn21	1.7		82.3	6.51	6.38	Active
C[C@@H]1CN(c2cc(F)cc(F)c2)C(=O)c2cc(COc3ccc(Cl)cn3)nn21	2.18		33.1	< 5.00	6.38	Active
Cc1ccc(N2C[C@@H](C)n3nc(COc4ccc(Cl)cn4)cc3C2=O)cc1	1.39		70.8	< 5.00	6.39	Active
C[C@@H]1CN(c2ccc(F)cc2)C(=O)c2cc(COc3cccc(C(F)(F)F)n3)nn21	2.06			< 4.52	5.63	
COc1ccc(OCc2cc3n(n2)[C@H](C)CN(c2ccc(F)cc2)C3=O)cc1	1.76		40.2	5.87	5.98	Active
C[C@@H]1CN(c2ccc(F)cn2)C(=O)c2cc(COc3ccc(Cl)cn3)nn21	2.44		47.9	< 5.00	6.59	Active
C[C@@H]1CN(c2cccc(Cl)c2)C(=O)c2cc(COc3ccc(Cl)cn3)nn21	1.63		65.8	5.54	6.25	Active
C[C@@H]1CN(c2ccc(F)cc2)C(=O)c2cc(COc3ccc(Cl)cc3)nn21	1.86		81.8	6.22	5.93	Active
Cc1ccc(OCc2cc3n(n2)[C@H](C)CN(c2ccc(F)cc2)C3=O)cc1	1.72		92.5	5.97	5.92	Active
COc1cccc(OCc2cc3n(n2)[C@H](C)CN(c2ccc(F)cc2)C3=O)c1	1.78		32.4	5.74	5.89	Active
C[C@@H]1CN(c2ccc(F)cc2)C(=O)c2cc(COc3ccccc3F)nn21	2.9		89.3	6.71	6.28	Active
C[C@@H]1CN(c2ccc(Cl)cc2)C(=O)c2cc(COc3ccc(F)cn3)nn21	2.17		51.6	6.44	6.71	Active
C[C@@H]1CN(c2ccc(F)cc2)C(=O)c2cc(COc3cccc(F)c3)nn21	1.19		86.1	7.14	6.11	Active
COc1cccc(OCc2cc3n(n2)[C@H](C)CN(c2ccc(F)cc2)C3=O)n1	1.94		31.2	< 5.00	5.80	Active
Cc1ccccc1OCc1cc2n(n1)[C@H](C)CN(c1ccc(F)cc1)C2=O	1.56		83.7	5.82	6.14	Active
C[C@@H]1CN(c2ncccc2C#N)C(=O)c2cc(COc3ccc(Cl)cn3)nn21	1.35			< 4.52	6.17	
C[C@@H]1CN(c2cccc(F)c2F)C(=O)c2cc(COc3ccc(Cl)cn3)nn21	0.33		36.1	5.18	6.07	Active
C[C@@H]1CN(c2ccc(F)cc2)C(=O)c2cc(COc3ncccc3F)nn21	2.22		78.5	5.37	5.96	Active
C[C@@H]1CN(c2ccc(C#N)cc2)C(=O)c2cc(COc3ccc(Cl)cn3)nn21	1.84		23.1	5.48	6.27	Active
COc1cccc(N2C[C@@H](C)n3nc(COc4ccc(Cl)cn4)cc3C2=O)c1	2		78	5.29	6.50	Active
CCc1ccc(OCc2cc3n(n2)[C@H](C)CN(c2ccc(F)cc2)C3=O)cc1	2.29		50.8	5.49	6.08	Active
